In paper PMC9150438 (Methods in enzymology, 2022):
Each block holds one molecule with its values, some of them ahead of it.

Columns and labels:
MEK1-NL = MEK1-NL (Homo sapiens, UniProt Q02750); experiment: NanoBRET tracer build-up; format: binding
How it was run: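 HEK293T cells at ~70% confluence were plated at 200,000 cells/mL and transfected with MEK1-NL alone, MEK1-NL plus mKSR1, or mKSR1-NL, then incubated at least 20 h at 37 °C. The Tram-bo tracer was titrated in each scenario to record BRET, giving an apparent EC50 and maximal BRET signal for each. These set the working tracer concentration above EC50.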

mKSR1:MEK1 complex = conditions: steady-state NanoBRET, 1 μM Tram-bo (Fig. 7A); ref Khan et al., 2020; cited from earlier work
BRAF = BRAF (Homo sapiens, UniProt P15056); experiment: ATP-biotin probe labeling competition assay on isolated BRAF; format: binding; conditions: MEK, KSR1:MEK and KSR2:MEK labeled with 2.5 μM probe (Fig. 4E)
BRAF, sequence (P15056 457-717 limits assumed): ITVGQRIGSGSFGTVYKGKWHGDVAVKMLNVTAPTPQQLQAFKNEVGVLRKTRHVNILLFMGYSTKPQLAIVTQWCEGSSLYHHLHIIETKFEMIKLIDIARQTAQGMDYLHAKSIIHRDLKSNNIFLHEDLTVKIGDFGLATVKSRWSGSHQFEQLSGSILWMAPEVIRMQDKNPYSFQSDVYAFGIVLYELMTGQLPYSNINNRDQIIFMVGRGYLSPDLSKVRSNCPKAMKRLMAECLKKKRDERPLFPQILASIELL

KRAS mutant cell lines = conditions: ref Khan et al., 2020; cited from earlier work
mKSR1-NL W781D = conditions: mKSR1 W781D interface mutant (Fig. 6F); ref Khan et al., 2020; cited from earlier work
SEC = biological target: the molecule itself; experiment: SEC

MEK1-NL, sequence (Q02750 whole entry): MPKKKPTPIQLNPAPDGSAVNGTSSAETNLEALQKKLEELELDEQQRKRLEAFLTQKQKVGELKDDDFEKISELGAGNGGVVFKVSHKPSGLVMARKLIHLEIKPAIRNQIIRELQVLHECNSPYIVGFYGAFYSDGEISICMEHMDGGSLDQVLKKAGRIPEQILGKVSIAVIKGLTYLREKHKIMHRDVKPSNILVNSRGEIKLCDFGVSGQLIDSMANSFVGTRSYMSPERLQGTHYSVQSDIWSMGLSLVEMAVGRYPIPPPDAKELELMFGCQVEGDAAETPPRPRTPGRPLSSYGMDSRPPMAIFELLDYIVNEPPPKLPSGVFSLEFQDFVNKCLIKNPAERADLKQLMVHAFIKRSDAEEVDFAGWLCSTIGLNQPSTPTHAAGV

fold difference of Tram-bo EC50, MEK1-NL vs the two MEK1–mKSR1 complex scenarios (MEK1-NL; MEK1-NL vs mKSR1-NL and MEK1-NL coexpressed with mKSR1 (Fig. 6C)): ~ 20 times
apparent EC50 of Tram-bo (MEK1-NL; NanoBRET build-up curves (Fig. 6C)): in the nanomolar range
Molecule: Cc1c(=O)n(C)c(Nc2ccc(I)cc2F)c2c(=O)n(C3CC3)c(=O)n(-c3cccc(NC(=O)CCOCCOCCNC(=O)CCc4ccc5n4[B-](F)(F)[N+]4=C(c6ccc[nH]6)C=CC4=C5)c3)c12 [Tram-bo]

Molecule: O=C(c1ccc(F)c(F)c1Nc1ccc(I)cc1F)N1CC(O)([C@@H]2CCCCN2)C1 [cobimetinib]
apparent IC50 on free MEK1 compared with the mKSR1:MEK1 complex (mKSR1:MEK1 complex): more potent binding to the complex

inhibitor specificity in ATP-biotin competition assay (BRAF): BRAF-specific inhibition
Molecule: CC(C)(C)c1nc(-c2cccc(NS(=O)(=O)c3c(F)cccc3F)c2F)c(-c2ccnc(N)n2)s1 [dabrafenib]

Molecule: CNS(=O)(=O)Nc1cccc(-n2c(=O)n(C3CC3)c(=O)c3c(Nc4ccc(I)cc4F)n(C)c(=O)c(C)c32)c1 [trametiglue]
potency of growth inhibition relative to trametinib and other MEKi including CH5126766 (KRAS mutant cell lines): markedly enhanced

Molecule: CC(=O)Nc1cccc(-n2c(=O)n(C3CC3)c(=O)c3c(Nc4ccc(I)cc4F)n(C)c(=O)c(C)c32)c1 [trametinib]
dose-response in KSR-NL assay with W781D mutant (mKSR1-NL W781D): loss of a Trametinib dose-response

B1: KSR1 pseudokinase domain [residues 591–899] (domain or fragment, human, UniProt Q8IVT5 591-899, looked up)
chain: PISRKASQTSVYLQEWDIPFEQVELGEPIGQGRWGRVHRGRWHGEVAIRLLEMDGHNQDHLKLFKKEVMNYRQTRHENVVLFMGACMNPPHLAIITSFCKGRTLHSFVRDPKTSLDINKTRQIAQEIIKGMGYLHAKGIVHKDLKSKNVFYDNGKVVITDFGLFGISGVVREGRRENQLKLSHDWLCYLAPEIVREMTPGKDEDQLPFSKAADVYAFGTVWYELQARDWPLKNQAAEASIWQIGSGEGMKRVLTSVSLGKEVSEILSACWAFDLQERPSFSLLMDMLEKLPKLNRRLSHPGHFWKSADI
binding result (SEC): binds
